Tested on: MS2 coat protein
Test: apparent Kd, MS2 coat protein; higher = weaker binding; RNA-MaP array; FMN 200 µM where present
Summary of the method: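 Stalled E. coli RNA polymerase transcribed the designs on Illumina sequencing-chip clusters. SNAP-549-labelled MS2 coat protein was titrated from 0.7 or 1.5 nM, doubling to 3 µM, without and then with constant ligand, in 100 mM Tris-HCl pH 7.5, 80 mM KCl, 4 mM MgCl2, BSA, DTT, yeast tRNA and Tween-20. Per-cluster binding curves were fitted to green signal normalised to red-channel RNA signal and control-cluster median Fmax. The apparent Kd is the median of the filtered fits.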

[1] = designed as: ON switch for flavin mononucleotide, no ligand
[2] = ligand present: flavin mononucleotide, designed as: ON switch for flavin mononucleotide
[3] = designed as: OFF switch for flavin mononucleotide, no ligand
[4] = ligand present: flavin mononucleotide, designed as: OFF switch for flavin mononucleotide

| Sequence | apparent Kd [1] [µM] | apparent Kd [2] [µM] | apparent Kd [3] [µM] | apparent Kd [4] [µM] |
| --- | --- | --- | --- | --- |
| GGGUACAUCGGAGGAUAUCAUGUGAAUACAUGAGGAUCACCCAUGUCGAUGGAGACAUCGGAGAUUGAGAAGGCCGAUGUACCG | 0.446 | 0.0151 | – | – |
| CUCCGGCAAGGAUAUGCGUCUUCUCCCAUGAAACAAAAUAAACAUGAGGAUCACCCAUGUAGAAGGUGCAGGAC | – | – | 0.0331 | 0.0286 |
| ACGACGAAAGUCGAACGAUGUAGCAGAAGGACAUGAGGAUCACCCAUGUUAUCUGUAAUAGACAUGUAGGAUAUGCUACAUCGA | – | – | 0.00789 | 0.0415 |
| UUUGGGUGGCUGGAGGAUAUUCUAGUGGUUACAUGAGGAUCACCCAUGUGUCGCGCGGUACGCGAGGAGAAGGCUGGCGGCCGUU | 0.135 | 0.0351 | – | – |
| GACUGAUUACAGAAGGUGUAAGACAUGAGGAUCACCCAUGUGUAAAAGGGUAUAUUUGAAUAUAACAAGGAUAUGUUUUAAUCA | 0.0751 | 0.0493 | – | – |
| AUUAUUUAGUGAGGAUAUACAGAUAAAGAGAUUGUAGAAGGCACUUUCCUCAGGACAUGAGGAUCACCCAUGUGUUAAUAAGAU | – | – | 0.0725 | 0.267 |
| UUGGACGUCGUAGGAUAUGUAGGAUUUUCCUACAUGAGGAUCACCCAUGUUGAAAUGGAAGAAGGACAGAAGGACGAUGUCCAU | 0.139 | 0.0162 | – | – |
| UGGUACUAGGGAGGAUAUGGGAAGAUACAUGAGGAUCACCCAUGUUUAAGAAUGCAGAGAGGCAACUAGAAGGCCCUAGUACCU | 0.324 | 0.0187 | – | – |
| CUUCUGUGAGGAUAUUAGUAGUAAAUAAAUAAAAUUAUUACUGAGAAGGCACAUGAGGAUCACCCAUGUUCCUC | – | – | 0.0351 | 0.392 |
| UGGUCAACAUCAGGAUAUUAACAUGGGCUACACUAAGAAGGGAUAAUGAAAUACGAACUAAACGCACAUGAGGAUCACCCAUGU | 0.0344 | 0.025 | – | – |
| UUAUGCUUUGAGAAGGUUCAAACUACAUAUUGCGCACAUGAGGAUCACCCAUGUUGGUGAAUAAGAAAGGAUAUUAGACUGUGC | – | – | 0.267 | 0.165 |
| UACUUGUUAGGAUAUCUUACAUUUGCAUUAUAGCAACUAUUGGAGAAGGGACAUGAGGAUCACCCAUGUUUGGU | – | – | 0.0399 | 0.0482 |
| UGGUGGUAGCAGGAUAUGCUUGUUGUGUAGUUUGCAGAAGGGCUAACAUGAGGAUCACCCAUGUAAGAGGUGUU | – | – | 0.331 | 0.162 |
| GUAGCAAUCGGAGGAUAUUCAUACCGGAAACGGACAUGAGGAUCACCCAUGUCGCGAAAGCGUUGGGAGAAGGCCGAUUGCUAC | 0.22 | 0.0213 | – | – |
| CACAUGGUUACAGGAUAUGUUAGGUUGCUGUUUAUUGGAUAUUAAAUUAUUACAGAAGGGUAAUACAUGAGGAUCACCCAUGUG | 0.129 | 0.0295 | – | – |
| UUCAAUCACAUAGGAUAUAGAAUAAUAAUUUUUUACAUGAGGAUCACCCAUGUUUUAUUGGGUUUCUAGAAGGAUGAGUUAUUA | 0.524 | 0.3 | – | – |
| AUGCUAGUGUGAGGAUAUCAACAUGAGGAUCACCCAUGUUGGAAGUACACGACAUGCGGUACAUCUGAGAAGGUACAUUAGCAU | – | – | 0.0291 | 0.052 |
| GAAGUUUCCUGAGGAUAUACAUGAGGAUCACCCAUGUAAUGCUUGACUUCAGUAGAAGGCGGGAAACGAAAUUUCGGUGAUCAG | – | – | 0.353 | 0.14 |
| GGAUGACAAAGUCAUCCAAUACGAACAUGAGGAUCACCCAUGUAGGAUAUGCAACUCAAAGAGUUGCAGAAGGACAUGUGUCUU | – | – | 0.0289 | 0.128 |
| CGAUGGUAUAUAGGAUAUCAUGUGCAAACAUGAGGAUCACCCAUGUAGGAACGUCAGUUCAAUAAUGAGAAGGAUAUACCAUCG | 0.0351 | 0.0109 | – | – |
